Measured values as given in ChEMBL document CHEMBL4321808, “Heteroaryl Phosphonates as Noncovalent Inhibitors of Both Serine- and Metallocarbapenemases” (J Med Chem, 2019).
Converted amounts (≈) assume the structure as drawn.

Legend:
[1] = Inhibition of N-terminal 6x-His-tagged VIM-2 (unknown origin) expressed in Escherichia coli Rosetta 2 (DE3) assessed as reduction in nitrocefin hydrolysis by spectrophotometry; set-up: species or system Bacteria
Outline: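 Metallo-enzyme assay in 50 mM HEPES pH 7.2 with 50 µM zinc sulfate, 0.01% Triton X-100 and 20 µg/mL BSA, 37 °C. NDM-1 was construct 1 with the His/SUMO tag cleaved, at 2 nM; VIM-2 had its His tag TEV-cleaved, at 0.5 nM. Nitrocefin hydrolysis read at 486 nm; IC50 from sigmoidal fit, Ki by Cheng-Prusoff; mostly duplicate.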

[2] = Inhibition of N-terminal 6x-His/Sumo-tagged NDM-1 (29 to 270 residues) (unknown origin) expressed in Escherichia coli BL21 (DE3) assessed as reduction in nitrocefin hydrolysis by spectrophotometry; set-up: species or system Bacteria
Outline: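 Metallo-enzyme assay in 50 mM HEPES pH 7.2 with 50 µM zinc sulfate, 0.01% Triton X-100 and 20 µg/mL BSA, 37 °C. NDM-1 was construct 1 with the His/SUMO tag cleaved, at 2 nM; VIM-2 had its His tag TEV-cleaved, at 0.5 nM.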

[3] = system: Pseudomonas aeruginosa; assay: Inhibition of NDM1 in Pseudomonas aeruginosa 4129 assessed as potentiation of ceftazidime-induced antimicrobial activity by measuring ceftazidime MIC incubated for 18 to 20 hrs by CLSI based method (reference value: 128 ug/ml)
Outline: (§1)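 CLSI broth microdilution in MHBII. Standardized inoculum was a 0.5 McFarland suspension diluted to about 5×10^5 CFU per well. Ceftazidime was tested over 64–0.006 µg/mL, with avibactam fixed at 4 µg/mL as the positive control.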

[4] = system: Pseudomonas aeruginosa; assay: Antimicrobial activity against Pseudomonas aeruginosa 4135 expressing KPC2 assessed as inhibition of microbial growth incubated for 18 to 20 hrs in presence of imipenem by CLSI based method; assay type: functional
[5] = system: Klebsiella pneumoniae; assay: Antimicrobial activity against Klebsiella pneumoniae C2 expressing KPC2 assessed as inhibition of microbial growth incubated for 18 to 20 hrs in presence of imipenem by CLSI based method; assay type: functional
[6] = Half life in mouse liver microsomes; assay type: ADME, Microsome
[7] = Apparent permeability from basolateral to apical side in MDCK-MDR1 cells; assay type: ADME, cell-based, Canis lupus familiaris; conditions: dog
[8] = Intrinsic clearance in mouse liver microsomes; assay type: ADME, Microsome
[9] = Apparent permeability from apical to basolateral side in MDCK-MDR1 cells; assay type: ADME, cell-based, Canis lupus familiaris; conditions: dog
[10] = Cytotoxicity in HEK293T cells assessed as cell recovery rate at 100 ug/ml incubated for 48 hrs by MTT assay relative to control; assay type: cell-based, HEK-293T; conditions: human, read-out: Activity
Outline: (§2)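 HEK293T cells grown in DMEM with 10% FBS and 1% penicillin/streptomycin. Compounds in DMSO were tested at 200–3.125 µg/mL, two-fold dilutions, for 48 h at 37 °C, 5% CO2. Viability by MTT, read at OD 570 nm; percent recovery calculated against solvent-only controls.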

[11] = system: Pseudomonas aeruginosa; assay: Antimicrobial activity against efflux positive Pseudomonas aeruginosa 4177 expressing NDM1 assessed as inhibition of microbial growth incubated for 18 to 20 hrs in presence of imipenem by CLSI based method; assay type: functional
[12] = system: Pseudomonas aeruginosa; assay: Antimicrobial activity against efflux positive Pseudomonas aeruginosa 4402 expressing VIM2 assessed as inhibition of microbial growth incubated for 18 to 20 hrs in presence of imipenem by CLSI based method; assay type: functional
[13] = system: Pseudomonas aeruginosa; assay: Antimicrobial activity against Pseudomonas aeruginosa 4129 expressing NDM1 assessed as inhibition of microbial growth incubated for 18 to 20 hrs in presence of imipenem by CLSI based method; assay type: functional
[14] = system: Klebsiella pneumoniae; assay: Inhibition of KPC2 in Klebsiella pneumoniae C2 assessed as potentiation of imipenem-induced antimicrobial activity by measuring imipenem MIC incubated for 18 to 20 hrs by CLSI based method (reference value: 512 ug/ml)
[15] = molecular target: Beta-lactamase VIM-2 (Pseudomonas aeruginosa) (UniProt Q9K2N0); assay: Inhibition of VIM-2 in efflux positive Pseudomonas aeruginosa 4402 assessed as potentiation of ceftazidime-induced antimicrobial activity by measuring ceftazidime MIC incubated for 18 to 20 hrs by CLSI based method (reference value: 32 ug/ml); outline: as §1
[16] = Cytotoxicity in HEK293T cells assessed as cell recovery rate at 200 ug/ml incubated for 48 hrs by MTT assay relative to control; assay type: cell-based, HEK-293T; conditions: human, read-out: Activity; outline: as §2
[17] = Permeability in MDCK-MDR1 cells assessed as drug recovery; assay type: ADME, cell-based, Canis lupus familiaris; conditions: dog
[18] = Inhibition of N-terminal 6x-His-tagged Klebsiella pneumoniae KPC2 (25 to 293 residues) assessed as reduction in nitrocefin hydrolysis by spectrophotometry
Outline: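 Purified recombinant KPC-2 at 1 nM in 100 mM Tris-HCl pH 7.0 with 0.01% Triton X-100, 37 °C, reaction started by enzyme. IC50 from sigmoidal fit; Ki by Cheng-Prusoff using the nitrocefin Km. Run in duplicate, or once or in triplicate for some compounds.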

[19] = molecular target: Beta-lactamase VIM-2 (Pseudomonas aeruginosa) (UniProt Q9K2N0); assay: Inhibition of VIM-2 in Pseudomonas aeruginosa 4882 assessed as potentiation of imipenem-induced antimicrobial activity by measuring imipenem MIC incubated for 18 to 20 hrs by CLSI based method (reference value: 32 ug/ml)
[20] = system: Pseudomonas aeruginosa; assay: Inhibition of NDM1 in efflux positive Pseudomonas aeruginosa 4177 assessed as potentiation of ceftazidime-induced antimicrobial activity by measuring ceftazidime MIC incubated for 18 to 20 hrs by CLSI based method (reference value: 128 ug/ml); outline: as §1
[21] = system: Pseudomonas aeruginosa; assay: Inhibition of KPC2 in Pseudomonas aeruginosa 4135 assessed as potentiation of ceftazidime-induced antimicrobial activity by measuring ceftazidime MIC incubated for 18 to 20 hrs by CLSI based method (reference value: […] ug/ml)
[22] = Kinetic solubility in pH 7.4 PBS; assay type: physicochemical; conditions: buffer
[23] = system: Pseudomonas aeruginosa; assay: Antimicrobial activity against Pseudomonas aeruginosa 4882 expressing VIM2 assessed as inhibition of microbial growth incubated for 18 to 20 hrs in presence of imipenem by CLSI based method; assay type: functional
[24] = molecular target: Beta-lactamase VIM-2 (Pseudomonas aeruginosa) (UniProt Q9K2N0); assay: Inhibition of VIM-2 in Pseudomonas aeruginosa 4698 assessed as potentiation of ceftazidime-induced antimicrobial activity by measuring ceftazidime MIC incubated for 18 to 20 hrs by CLSI based method
Outline: (§3)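 CLSI broth microdilution in MHBII. Avibactam fixed at 4 µg/mL with ceftazidime at 64–0.006 µg/mL. Inoculum about 5×10^5 CFU per well, incubated at 35 °C for 18–20 h. Ceftazidime MIC read as absence of visible growth.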

[25] = molecular target: Metallo-beta-lactamase type 2 (Klebsiella pneumoniae) (UniProt C7C422); assay: Inhibition of NDM-1 in Klebsiella pneumoniae 5979 assessed as potentiation of ceftazidime-induced antimicrobial activity by measuring ceftazidime MIC incubated for 18 to 20 hrs by CLSI based method; outline: as §3
Sequence of Metallo-beta-lactamase type 2 (Klebsiella pneumoniae) (C7C422 whole entry): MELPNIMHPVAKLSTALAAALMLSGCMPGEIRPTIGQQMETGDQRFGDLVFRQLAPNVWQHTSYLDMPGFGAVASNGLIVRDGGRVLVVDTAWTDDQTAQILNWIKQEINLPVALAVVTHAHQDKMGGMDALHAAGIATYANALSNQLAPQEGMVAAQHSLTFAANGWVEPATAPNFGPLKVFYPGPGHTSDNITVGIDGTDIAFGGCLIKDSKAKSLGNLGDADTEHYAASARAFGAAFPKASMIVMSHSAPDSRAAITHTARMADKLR

[26] = system: Enterobacter cloacae; assay: Inhibition of NDM-1 in Enterobacter cloacae 5981 assessed as potentiation of ceftazidime-induced antimicrobial activity by measuring ceftazidime MIC incubated for 18 to 20 hrs by CLSI based method; outline: as §3
[27] = system: Escherichia coli; assay: Inhibition of NDM-1 in Escherichia coli 5980 assessed as potentiation of ceftazidime-induced antimicrobial activity by measuring ceftazidime MIC incubated for 18 to 20 hrs by CLSI based method; outline: as §3
[28] = system: Klebsiella pneumoniae; assay: Inhibition of KPC2 in Klebsiella pneumoniae 4683 assessed as potentiation of ceftazidime-induced antimicrobial activity by measuring ceftazidime MIC incubated for 18 to 20 hrs by CLSI based method; outline: as §3
[29] = system: Enterobacter cloacae; assay: Antimicrobial activity against Enterobacter cloacae 5981 expressing NDM1 assessed as inhibition of microbial growth incubated for 18 to 20 hrs by CLSI based method; assay type: functional
Outline: (§4)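 CLSI broth microdilution in MHBII. Compound tested alone in serial two-fold dilutions, 128–0.12 µg/mL. Inoculum was set to 0.5 McFarland and diluted to about 5×10^5 CFU per well. Plates incubated at 35 °C for 18–20 h. MIC read as the lowest concentration with no visible growth; an un-inoculated plate served as solubility control.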

[30] = system: Escherichia coli; assay: Inhibition of NDM-1 in Escherichia coli 5980 assessed as potentiation of imipenem-induced antimicrobial activity by measuring imipenem MIC incubated for 18 to 20 hrs by CLSI based method (reference value: 8 ug/ml)
Outline: (§5)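 CLSI broth microdilution in MHBII. […] Inoculum about 5×10^5 CFU per well, incubated at 35 °C for 18–20 h. Imipenem MIC read as absence of visible growth.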

[31] = system: Klebsiella pneumoniae; conditions: 4683
[32] = system: Enterobacter cloacae; assay: Inhibition of NDM-1 in Enterobacter cloacae 5981 assessed as potentiation of imipenem-induced antimicrobial activity by measuring imipenem MIC incubated for 18 to 20 hrs by CLSI based method (reference value: 2 ug/ml); outline: as §5
[33] = system: Pseudomonas aeruginosa; assay: Antimicrobial activity against Pseudomonas aeruginosa 4698 expressing VIM2 assessed as inhibition of microbial growth incubated for 18 to 20 hrs by CLSI based method; assay type: organism-based; outline: as §4
[34] = system: Klebsiella pneumoniae; assay: Antimicrobial activity against Klebsiella pneumoniae 4683 expressing KPC2 assessed as inhibition of microbial growth incubated for 18 to 20 hrs by CLSI based method; assay type: organism-based; outline: as §4
[35] = molecular target: Metallo-beta-lactamase type 2 (Klebsiella pneumoniae) (UniProt C7C422); assay: Inhibition of NDM-1 in Klebsiella pneumoniae 5979 assessed as potentiation of imipenem-induced antimicrobial activity by measuring imipenem MIC incubated for 18 to 20 hrs by CLSI based method (reference value: <[…] ug/ml)
[36] = system: Escherichia coli; assay: Antimicrobial activity against Escherichia coli 5980 expressing NDM1 assessed as inhibition of microbial growth incubated for 18 to 20 hrs by CLSI based method; assay type: organism-based; outline: as §4
[37] = molecular target: Beta-lactamase VIM-2 (Pseudomonas aeruginosa) (UniProt Q9K2N0); conditions: 4698
[38] = system: Klebsiella pneumoniae; assay: Antimicrobial activity against Klebsiella pneumoniae 5979 expressing NDM1 assessed as inhibition of microbial growth incubated for 18 to 20 hrs by CLSI based method; assay type: organism-based; outline: as §4

`COc1ccc2c(CP(=O)(O)O)cc(=O)oc2c1` gave a Ki [1] of 2.1 µM and a Ki ([2]; read-out: Ki) of 124 µM.

`O=c1cc(CP(=O)(O)O)c2c(Br)cc(Br)cc2[nH]1` gave an MIC [3] of 8 µg/mL, an MIC [4] of 128 µg/mL and an MIC [5] of 16 to 128 µg/mL. The Ki [1] was 0.316 µM, the t1/2 [6] was > 2 h and the Papp [7] was < 0.2 ×10⁻⁶ cm/s. The CLH [8] was < 11.6 µL/min/mg, the Papp [9] was < 0.7 ×10⁻⁶ cm/s and the Ki ([2]; read-out: Ki) was 31.4 µM. For the same compound, the viability at 48 h, 100 ug/ml [10] was 88%, the MIC [11] was 128 µg/mL and the MIC [12] was 128 µg/mL. For the same compound, the MIC [13] was 128 µg/mL, the MIC [14] was 4 to 16 µg/mL and the MIC [15] was 4 µg/mL. For the same compound, the viability at 48 h, 200 ug/ml [16] was 70%, the Drug recovery [17] was 91% and the Ki [18] was 0.02 µM. For the same compound, the MIC [19] was 2 µg/mL, the MIC [20] was 32 µg/mL and the MIC [21] was 2 µg/mL. It also gave a Kinetic_solubility [22] of 241 µM and an MIC [23] of 128 µg/mL.

`NC(=O)[C@@H]1CC[C@@H]2CN1C(=O)N2OS(=O)(=O)O` showed an MIC [24] of 4 µg/mL, an MIC [25] of 4 µg/mL and an MIC [26] of 4 µg/mL. For the same compound, the MIC [27] was 4 µg/mL and the MIC [28] was 4 µg/mL.

In the case of `Cc1cc(C)c2c(CP(=O)(O)O)cc(=O)[nH]c2c1`, the Ki [1] is reported as 3.4 µM, the MIC [29] is reported as > 128 µg/mL and the Ki ([2]; read-out: Ki) is reported as 56.2 µM. It also gave an MIC [30] of 2 µg/mL, an MIC [31] of 1 µg/mL (≈ 3.74 µM) and an MIC [32] of 2 µg/mL. The MIC [33] was > 128 µg/mL, the MIC [34] was > 128 µg/mL and the MIC [35] was 64 µg/mL. The Ki [18] was 2.2 µM, the MIC [36] was > 128 µg/mL and the MIC [37] was > 64 µg/mL. For the same compound, the MIC [38] was > 128 µg/mL and the Kinetic_solubility [22] was 193 µM.

In the case of `O=c1cc(CP(=O)(O)O)c2ccccc2[nH]1`, the Ki [1] is reported as 6.4 µM, the MIC [29] is reported as > 128 µg/mL and the Ki ([2]; read-out: Ki) is reported as 190 µM. For the same compound, the MIC [30] was 2 µg/mL, the MIC [32] was 2 µg/mL and the MIC [33] was > 128 µg/mL. For the same compound, the MIC [34] was > 128 µg/mL, the MIC [35] was 32 µg/mL and the MIC [36] was > 128 µg/mL. The MIC [37] was > 64 µg/mL and the MIC [38] was > 128 µg/mL.

`O=P(O)(O)Cc1cccc2cccnc12` gave a Ki [1] of 22.3 µM.

With `O=c1cc(CP(=O)(O)O)c2c(F)cc(F)cc2o1` the Ki [1] was 3.3 µM and the Ki [2] was “Not Active”.

In the case of `Cc1cc(Br)c2c(CP(=O)(O)O)cc(=O)oc2c1`, the Ki [1] is reported as 1.2 µM, the MIC [29] is reported as > 128 µg/mL and the Ki ([2]; read-out: Ki) is reported as 34.2 µM. For the same compound, the MIC [30] was 2 µg/mL, the MIC [32] was 2 µg/mL and the MIC [33] was > 128 µg/mL. For the same compound, the MIC [34] was > 128 µg/mL, the MIC [35] was 32 µg/mL and the MIC [36] was > 128 µg/mL. For the same compound, the MIC [38] was > 128 µg/mL.
